Legend:
[1] = target: T1, Protein mono-ADP-ribosyltransferase PARP12 (Homo sapiens) (UniProt Q9H0J9); assay: Inhibition of human recombinant PARP12 at 10 uM incubated for 1 hr using NAD+, biotinylated NAD+ and activated DNA by luminescence based assay
T1 sequence (whole entry): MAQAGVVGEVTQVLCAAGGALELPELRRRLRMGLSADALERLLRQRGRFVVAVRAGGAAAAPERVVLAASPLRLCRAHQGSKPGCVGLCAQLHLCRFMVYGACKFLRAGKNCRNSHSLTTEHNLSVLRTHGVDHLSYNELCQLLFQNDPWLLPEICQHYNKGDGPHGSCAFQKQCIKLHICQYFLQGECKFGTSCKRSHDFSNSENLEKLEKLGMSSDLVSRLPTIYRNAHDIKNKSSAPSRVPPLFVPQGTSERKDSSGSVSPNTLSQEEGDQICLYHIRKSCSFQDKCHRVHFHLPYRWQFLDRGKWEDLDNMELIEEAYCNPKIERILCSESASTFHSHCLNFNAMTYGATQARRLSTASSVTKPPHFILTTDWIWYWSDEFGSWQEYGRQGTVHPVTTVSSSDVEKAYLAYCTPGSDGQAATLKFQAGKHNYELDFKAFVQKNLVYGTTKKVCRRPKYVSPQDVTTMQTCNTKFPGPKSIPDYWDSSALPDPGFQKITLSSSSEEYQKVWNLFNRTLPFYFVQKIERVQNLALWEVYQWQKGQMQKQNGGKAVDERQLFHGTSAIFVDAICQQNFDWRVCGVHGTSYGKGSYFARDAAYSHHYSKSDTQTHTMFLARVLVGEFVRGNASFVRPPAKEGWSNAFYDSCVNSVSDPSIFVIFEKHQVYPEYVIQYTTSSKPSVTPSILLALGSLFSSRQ
How it was run: (§1)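 Recombinant PARP enzyme reactions were run in duplicate for 1 h at rt on histone-coated plates in Tris·HCl pH 8.0 buffer with NAD+, biotinylated NAD+ and activated DNA. Detection used streptavidin-HRP for 30 min at rt, then a chemiluminescent developer. % inhibition = 100 − % activity, scaled between the no-compound (100%) and no-enzyme (0%) signals.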

[2] = target: Poly [ADP-ribose] polymerase 2 (Homo sapiens) (UniProt Q9UGN5); assay: Inhibition of human recombinant PARP2 incubated for 1 hr using histone substrate at 1 uM by luminescence based assay; how it was run: as §1
Chain of Poly [ADP-ribose] polymerase 2 (Homo sapiens) (Q9UGN5 whole entry): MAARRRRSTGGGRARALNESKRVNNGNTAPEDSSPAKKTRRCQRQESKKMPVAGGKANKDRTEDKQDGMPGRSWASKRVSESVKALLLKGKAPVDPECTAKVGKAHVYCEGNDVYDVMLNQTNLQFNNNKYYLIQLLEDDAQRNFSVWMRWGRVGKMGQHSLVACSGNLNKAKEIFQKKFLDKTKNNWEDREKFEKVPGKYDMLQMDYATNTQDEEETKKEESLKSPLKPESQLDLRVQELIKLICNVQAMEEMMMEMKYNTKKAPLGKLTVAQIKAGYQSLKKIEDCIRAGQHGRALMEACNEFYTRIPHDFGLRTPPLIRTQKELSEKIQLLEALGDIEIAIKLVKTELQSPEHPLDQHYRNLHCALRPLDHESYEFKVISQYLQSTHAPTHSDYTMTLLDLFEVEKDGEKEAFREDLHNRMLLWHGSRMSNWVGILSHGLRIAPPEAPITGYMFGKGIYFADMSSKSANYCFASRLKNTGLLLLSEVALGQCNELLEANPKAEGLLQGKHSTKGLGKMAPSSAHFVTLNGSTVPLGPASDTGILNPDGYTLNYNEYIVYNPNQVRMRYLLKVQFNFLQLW

[3] = target: Protein mono-ADP-ribosyltransferase PARP14 (Homo sapiens) (UniProt Q460N5); assay: Inhibition of human recombinant PARP14 at 10 uM incubated for 1 hr using NAD+, biotinylated NAD+ and activated DNA by luminescence based assay; how it was run: as §1
Chain of Protein mono-ADP-ribosyltransferase PARP14 (Homo sapiens) (Q460N5 whole entry): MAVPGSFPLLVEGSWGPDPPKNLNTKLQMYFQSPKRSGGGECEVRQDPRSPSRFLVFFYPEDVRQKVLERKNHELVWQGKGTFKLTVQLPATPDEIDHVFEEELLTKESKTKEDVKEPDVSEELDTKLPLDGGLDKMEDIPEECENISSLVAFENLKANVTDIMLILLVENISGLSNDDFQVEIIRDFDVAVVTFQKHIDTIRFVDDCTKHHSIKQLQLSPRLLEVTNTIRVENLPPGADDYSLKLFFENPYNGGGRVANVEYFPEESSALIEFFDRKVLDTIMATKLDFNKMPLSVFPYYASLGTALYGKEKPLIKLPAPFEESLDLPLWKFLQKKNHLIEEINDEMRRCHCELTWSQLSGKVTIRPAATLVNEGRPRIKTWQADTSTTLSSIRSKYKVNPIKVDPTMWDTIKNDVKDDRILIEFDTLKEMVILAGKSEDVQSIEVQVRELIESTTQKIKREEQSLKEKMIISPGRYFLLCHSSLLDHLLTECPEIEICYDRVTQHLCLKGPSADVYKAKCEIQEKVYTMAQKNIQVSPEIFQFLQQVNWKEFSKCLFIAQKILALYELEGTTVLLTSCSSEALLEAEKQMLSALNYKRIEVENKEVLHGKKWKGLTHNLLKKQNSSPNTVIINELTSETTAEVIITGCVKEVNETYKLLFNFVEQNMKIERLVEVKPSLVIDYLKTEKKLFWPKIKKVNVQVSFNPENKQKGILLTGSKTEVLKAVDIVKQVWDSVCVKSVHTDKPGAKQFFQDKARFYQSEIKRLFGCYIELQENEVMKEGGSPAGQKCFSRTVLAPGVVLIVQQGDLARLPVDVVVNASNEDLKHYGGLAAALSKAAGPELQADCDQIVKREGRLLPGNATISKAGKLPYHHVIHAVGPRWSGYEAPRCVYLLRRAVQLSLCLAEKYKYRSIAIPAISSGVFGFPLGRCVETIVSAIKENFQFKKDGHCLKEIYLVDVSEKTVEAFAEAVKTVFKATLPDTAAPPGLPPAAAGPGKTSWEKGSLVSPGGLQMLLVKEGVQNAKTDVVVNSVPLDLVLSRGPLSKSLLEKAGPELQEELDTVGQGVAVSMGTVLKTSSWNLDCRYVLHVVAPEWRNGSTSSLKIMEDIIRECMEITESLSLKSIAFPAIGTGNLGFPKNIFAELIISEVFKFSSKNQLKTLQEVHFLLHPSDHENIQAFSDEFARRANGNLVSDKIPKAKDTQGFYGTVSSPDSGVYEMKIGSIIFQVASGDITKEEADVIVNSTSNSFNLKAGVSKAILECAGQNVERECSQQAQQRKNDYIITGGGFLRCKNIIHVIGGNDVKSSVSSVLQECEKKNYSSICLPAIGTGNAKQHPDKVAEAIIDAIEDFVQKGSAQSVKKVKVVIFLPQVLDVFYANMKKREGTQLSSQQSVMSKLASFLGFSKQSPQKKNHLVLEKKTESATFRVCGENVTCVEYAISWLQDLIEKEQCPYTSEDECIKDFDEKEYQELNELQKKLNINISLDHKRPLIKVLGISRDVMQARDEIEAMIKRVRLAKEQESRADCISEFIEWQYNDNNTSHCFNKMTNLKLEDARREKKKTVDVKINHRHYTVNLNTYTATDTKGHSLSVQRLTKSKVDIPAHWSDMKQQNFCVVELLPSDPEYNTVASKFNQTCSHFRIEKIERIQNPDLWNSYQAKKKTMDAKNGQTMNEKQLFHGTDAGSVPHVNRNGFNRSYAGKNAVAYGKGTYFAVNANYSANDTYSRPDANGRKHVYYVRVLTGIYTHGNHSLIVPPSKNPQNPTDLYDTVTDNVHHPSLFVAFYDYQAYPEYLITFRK

[4] = target: T2, Protein mono-ADP-ribosyltransferase PARP10 (Homo sapiens) (UniProt Q53GL7); assay: Inhibition of human recombinant PARP10 at 10 uM incubated for 1 hr using NAD+, biotinylated NAD+ and activated DNA by luminescence based assay; how it was run: as §1
T2 sequence (whole entry): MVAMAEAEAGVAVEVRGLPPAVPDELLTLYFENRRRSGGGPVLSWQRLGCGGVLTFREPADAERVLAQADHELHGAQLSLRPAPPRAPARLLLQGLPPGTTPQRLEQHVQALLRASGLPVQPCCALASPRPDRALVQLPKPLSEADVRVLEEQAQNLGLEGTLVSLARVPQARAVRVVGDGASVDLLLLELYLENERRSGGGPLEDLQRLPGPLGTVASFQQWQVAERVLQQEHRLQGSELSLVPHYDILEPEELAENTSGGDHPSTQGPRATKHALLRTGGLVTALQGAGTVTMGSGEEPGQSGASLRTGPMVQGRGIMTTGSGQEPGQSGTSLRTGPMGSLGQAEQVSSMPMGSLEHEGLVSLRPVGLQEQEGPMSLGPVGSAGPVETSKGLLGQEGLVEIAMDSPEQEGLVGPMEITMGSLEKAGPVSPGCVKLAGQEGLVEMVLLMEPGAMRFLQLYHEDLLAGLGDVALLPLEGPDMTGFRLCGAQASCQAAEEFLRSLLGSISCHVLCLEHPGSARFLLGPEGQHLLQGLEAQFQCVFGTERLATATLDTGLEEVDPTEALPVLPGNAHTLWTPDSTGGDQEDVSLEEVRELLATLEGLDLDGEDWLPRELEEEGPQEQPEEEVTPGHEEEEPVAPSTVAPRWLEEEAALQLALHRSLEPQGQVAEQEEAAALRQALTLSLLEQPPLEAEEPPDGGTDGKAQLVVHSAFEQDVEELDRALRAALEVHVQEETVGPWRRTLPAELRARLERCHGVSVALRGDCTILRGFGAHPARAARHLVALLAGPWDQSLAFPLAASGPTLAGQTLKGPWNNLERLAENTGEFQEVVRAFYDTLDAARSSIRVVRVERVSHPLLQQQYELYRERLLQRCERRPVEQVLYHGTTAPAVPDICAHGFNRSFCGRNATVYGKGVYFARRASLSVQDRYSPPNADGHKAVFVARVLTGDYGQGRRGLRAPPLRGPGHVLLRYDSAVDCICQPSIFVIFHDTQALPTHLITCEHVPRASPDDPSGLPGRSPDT

[5] = target: T3, Protein mono-ADP-ribosyltransferase PARP11 (Homo sapiens) (UniProt Q9NR21); assay: Inhibition of human recombinant PARP11 at 10 uM incubated for 1 hr using NAD+, biotinylated NAD+ and activated DNA by luminescence based assay; how it was run: as §1
T3 sequence (whole entry): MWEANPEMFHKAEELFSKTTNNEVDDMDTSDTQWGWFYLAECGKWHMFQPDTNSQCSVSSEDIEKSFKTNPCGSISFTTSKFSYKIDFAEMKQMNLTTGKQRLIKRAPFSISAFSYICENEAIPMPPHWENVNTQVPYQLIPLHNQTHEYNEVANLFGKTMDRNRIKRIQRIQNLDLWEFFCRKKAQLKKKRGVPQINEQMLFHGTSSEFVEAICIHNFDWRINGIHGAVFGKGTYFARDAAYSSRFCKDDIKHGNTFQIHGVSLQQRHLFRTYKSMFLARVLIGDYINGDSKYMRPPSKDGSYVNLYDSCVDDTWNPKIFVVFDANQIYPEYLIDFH

CC(C)(C)c1ccc(-c2nc3c(sc4ccccc43)c(=O)[nH]2)cc1
inhibition [1]: 14% | inhibition [2]: 4% | inhibition [3]: 0% | inhibition [4]: 3% | inhibition [5]: 10%
